Experimental data taken from ChEMBL document CHEMBL1127414 (J Med Chem, 1994).

Key:
[1] = system: Mus musculus; assay: Tested for its ability to inhibit the incorporation of [5-3H]-mevalonolactone into cholesterol by in vivo mouse assay by peroral administration at a dose of 40 mg/kg; assay type: functional; settings: route oral
Outline: (§1)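 Female Swiss Webster mice (~25 g), six per group, dosed po by gavage with inhibitor suspended in 5% emulphor. 30 min later, 0.5 μCi/mouse [5-3H]mevalonolactone in saline given sc. Livers removed 30 min after that and saponified in KOH/EtOH overnight at 55 °C, then petroleum-ether extracted. Nonsaponifiable dpm counted. Compounds first tested at a single dose (typically 12 or 24 mg/kg).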

[2] = biological target: T1, Squalene synthase (Rattus norvegicus, UniProt Q02769); assay: Tested for inhibition against squalene synthase enzyme in rat liver
T1 sequence (Q02769 whole entry): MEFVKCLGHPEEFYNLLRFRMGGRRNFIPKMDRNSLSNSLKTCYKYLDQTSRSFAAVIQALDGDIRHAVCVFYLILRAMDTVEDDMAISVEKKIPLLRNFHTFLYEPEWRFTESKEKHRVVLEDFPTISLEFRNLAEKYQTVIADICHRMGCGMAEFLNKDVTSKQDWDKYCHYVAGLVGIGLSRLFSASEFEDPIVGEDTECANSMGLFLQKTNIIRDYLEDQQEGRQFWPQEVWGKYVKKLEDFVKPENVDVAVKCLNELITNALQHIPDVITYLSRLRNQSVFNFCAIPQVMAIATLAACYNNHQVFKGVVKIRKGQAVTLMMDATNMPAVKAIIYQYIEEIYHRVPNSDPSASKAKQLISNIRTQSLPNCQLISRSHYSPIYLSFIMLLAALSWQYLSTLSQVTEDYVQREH

[3] = biological target: T2, Squalene synthase (Rattus norvegicus) (UniProt Q02769); assay: concentration required to inhibit rat liver squalene synthase enzyme relative to control (L-694,599)
T2 sequence (whole entry): T1 sequence (Q02769 whole entry)
Outline: (§2)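 Enzyme from rat liver. […] Inhibitors added in DMSO (0.3% final) as 3-fold serial dilutions, usually up to 30 ng/mL (about 40 nM). IC50 read from % inhibition vs log concentration.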

[4] = system: HepG2; assay: Concentration required to inhibit cholesterol synthesis in Hep G2 cells; assay type: functional, cell-based; settings: Homo sapiens
Outline: (§3)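 Hep G2 cells held 2 days in lipoprotein-depleted FBS to stimulate sterol synthesis, then given inhibitor in serum-free medium for 2 h. 15 μCi [5-3H]mevalonate (0.2 mCi/mmol) added for 1 h. Cells washed and saponified, and radioactivity counted by scintillation.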

[5] = system: HepG2; assay: Concentration required to inhibit cholesterol synthesis in Hep G2 cells relative to control (IC50 of L-694,599); assay type: functional, Homo sapiens; outline: as §3
[6] = biological target: T2, Squalene synthase (Rattus norvegicus); assay: Concentration required to inhibit rat liver squalene synthase enzyme relative to control (L-694,599); outline: as §2
[7] = system: Mus musculus; assay: Tested for its ability to inhibit the incorporation of [5-3H]-mevalonolactone into cholesterol by in vivo mouse assay by peroral administration at a dose of 12 mg/kg; assay type: functional; settings: route oral; outline: as §1
[8] = system: Mus musculus; assay: Ability to inhibit the incorporation of [5-3H]-mevalonolactone into cholesterol by in vivo mouse assay by peroral administration at a dose of 24 mg/kg; assay type: functional; settings: route oral; outline: as §1
[9] = biological target: T3, Squalene synthase (Mus musculus) (UniProt P53798); assay: Tested for the effective dose required for the incorporation of [5-3H]-mevalonolactone into cholesterol by in vivo mouse assay by peroral administration; assay type: functional, organism-based; outline: as §1
T3 sequence (whole entry): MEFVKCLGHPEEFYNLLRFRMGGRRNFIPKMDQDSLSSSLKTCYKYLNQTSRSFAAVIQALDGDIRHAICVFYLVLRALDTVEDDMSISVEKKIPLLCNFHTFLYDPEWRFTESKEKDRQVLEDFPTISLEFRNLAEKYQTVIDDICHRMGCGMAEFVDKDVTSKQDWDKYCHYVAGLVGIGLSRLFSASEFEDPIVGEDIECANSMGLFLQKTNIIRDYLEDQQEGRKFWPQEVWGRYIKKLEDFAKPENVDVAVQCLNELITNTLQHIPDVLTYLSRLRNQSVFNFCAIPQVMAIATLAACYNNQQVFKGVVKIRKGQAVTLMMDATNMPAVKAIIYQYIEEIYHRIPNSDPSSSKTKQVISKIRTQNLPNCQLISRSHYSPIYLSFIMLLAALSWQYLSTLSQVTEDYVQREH

Row | Structure (SMILES) | inhibition in vivo at 40 mg/kg [1] [%] | IC50 [2] [nM] | Relative activity [3] | IC50 [4] [nM] | Relative activity [5] | Relative activity [6] | inhibition in vivo at 12 mg/kg [7] [%] | inhibition in vivo at 24 mg/kg [8] [%] | ED50 [9] [mg/kg]
1 | C=C(CCC12OC(C(=O)O)C(O)(C(=O)O)C(C(=O)O)(O1)[C@H](OCCCCCCCCOc1ccccc1)[C@H]2O)[C@@H](OC(C)=O)[C@H](C)Cc1ccccc1 (some centres undefined) | 4 | 0.16 | 0.81 | – | – | – | – | – | –
2 | C=C(CCC12OC(C(=O)O)C(O)(C(=O)O)C(C(=O)O)(O1)[C@H](OC(=O)/C=C/[C@@H](C)C[C@@H](C)CC)[C@H]2O)C[C@H](C)Cc1ccccc1 (some centres undefined) | – | 0.24 | 1.67 | – | – | – | – | – | –
3 | C=C(CCC12OC(C(=O)O)C(OCCCCCCCCOc3ccccc3)(C(=O)O)C(C(=O)O)(O1)[C@H](OCCCCCCCCOc1ccccc1)[C@H]2O)[C@@H](OC(C)=O)[C@H](C)Cc1ccccc1 (some centres undefined) | – | 8.2 | 0.02 | – | – | – | – | – | –
4 | C=C(CCC12OC(C(=O)O)C(O)(C(=O)O)C(C(=O)O)(O1)[C@H](OC(=O)CCCCCCCCCCCCCCC)[C@H]2O)[C@@H](OC(C)=O)[C@H](C)Cc1ccccc1 (some centres undefined) | – | 0.52 | – | 2500 | 2.2 | 0.27 | – | – | –
5 | C=C(CCC12OC(C(=O)O)C(O)(C(=O)O)C(C(=O)O)(O1)[C@H](OC(=O)CC[C@@H](C)C[C@@H](C)CC)[C@H]2O)[C@@H](OC(C)=O)[C@H](C)Cc1ccccc1 (some centres undefined) | – | 0.19 | – | 7500 | 0.8 | 0.74 | – | – | –
6 | CCCC(=O)O[C@@H]1[C@@H](O)C2(CCCCc3ccccc3)OC(C(=O)O)C(O)(C(=O)O)C1(C(=O)O)O2 (some centres undefined) | – | > 3000 | – | – | – | 0 | 5 | – | –
7 | C=C(CCC12OC(C(=O)O)C(OCCCCCCCCCCCCCC)(C(=O)O)C(C(=O)O)(O1)[C@H](O)[C@H]2O)[C@@H](OC(C)=O)[C@H](C)Cc1ccccc1 (some centres undefined) | – | 0.75 | 0.17 | – | – | – | – | – | –
8 | C=C(CCC12OC(C(=O)O)C(O)(C(=O)O)C(C(=O)O)(O1)[C@H](OC(=O)CCCCCCCCCCc1ccccc1)[C@H]2O)[C@@H](OC(C)=O)[C@H](C)Cc1ccccc1 (some centres undefined) | – | 0.38 | – | 8000 | 1.37 | 0.45 | – | 11 | –
9 | C=C(CCC12OC(C(=O)O)C(O)(C(=O)O)C(C(=O)O)(O1)[C@H](OC)[C@H]2O)[C@@H](OC(C)=O)[C@H](C)Cc1ccccc1 (some centres undefined) | – | 22 | – | – | – | 0.004 | 73 | – | < 12
10 | C=C(CCC12OC(C(=O)O)C(O)(C(=O)O)C(C(=O)O)(O1)[C@H](OCCCCCCCCCC)[C@H]2O)[C@@H](OC(C)=O)[C@H](C)Cc1ccccc1 (some centres undefined) | 28 | 0.21 | 1.43 | 2200 | 4.09 | – | – | – | –
11 | C=C(CCC12OC(C(=O)O)C(O)(C(=O)O)C(C(=O)O)(O1)[C@H](OCCCCCCCCCCCCCC)[C@H]2O)[C@@H](OC(C)=O)[C@H](C)Cc1ccccc1 (some centres undefined) | 0 | 0.09 | 1.26 | 1500 | 6 | – | – | – | –
12 | C=C(CCC12OC(C(=O)O)C(O)(C(=O)O)C(C(=O)O)(O1)[C@H](OC(=O)NCCCCCCCCCCCC)[C@H]2O)[C@@H](OC(C)=O)[C@H](C)Cc1ccccc1 (some centres undefined) | – | 0.17 | – | 8800 | 1.02 | 1.29 | – | 0 | –
13 | C=C(CCC12OC(C(=O)O)C(O)(C(=O)O)C(C(=O)O)(O1)[C@H](O)[C@H]2O)[C@@H](OC(C)=O)[C@H](C)Cc1ccccc1 (some centres undefined) | – | – | – | – | – | – | – | 34 | > 24
14 | C=C(CCC12OC(C(=O)O)C(O)(C(=O)O)C(C(=O)O)(O1)[C@H](OC(=O)/C=C/[C@@H](C)C[C@@H](C)CC)[C@H]2O)[C@@H](OC(=O)CC)[C@H](C)Cc1ccccc1 (some centres undefined) | – | 0.42 | 0.69 | – | – | – | – | -4 | –
